In ChEMBL document CHEMBL1158184, “Synthesis and anti-CVB 3 evaluation of substituted 5-nitro-2-phenoxybenzonitriles” (Bioorg Med Chem Lett, 2008):

Columns and labels:
Coxsackievirus B3 = assay: Antiviral activity against Coxsackievirus B3 assessed as reduction of virus-induced cytopathogenicity after 3 days by MTS assay; assay type: functional, organism-based; settings: Enterovirus B, 72 h
Summary of the method: (§1)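 MTS-based CPE reduction assay. Confluent cell monolayers were infected with 100 CCID50 of virus and left 2 h at 37 °C for adsorption, then the inoculum was removed and serial compound dilutions were added. MTS/PMS was added for 2 h and OD was read at 498 nm. EC50 was derived from %CPE relative to uninfected and infected untreated controls.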

Echovirus E11 = assay: Antiviral activity against Echovirus 11 in human MRC5 cells; assay type: functional; summary of the method: as §1
enterovirus D68 = assay: Antiviral activity against Enterovirus 68 in human MRC5 cells; assay type: functional; summary of the method: as §1
Coxsackievirus B6 = assay: Antiviral activity against Coxsackievirus B6 in african green monkey Vero cells; assay type: functional; summary of the method: as §1
Echovirus E9 = assay: Antiviral activity against Echovirus 9 in human MRC5 cells; assay type: functional; summary of the method: as §1
Coxsackievirus B5 = assay: Antiviral activity against Coxsackievirus B5 in african green monkey Vero cells; assay type: functional; summary of the method: as §1
Coxsackievirus B2 = assay: Antiviral activity against Coxsackievirus B2 in african green monkey Vero cells; assay type: functional; summary of the method: as §1
Coxsackievirus A24 = assay: Antiviral activity against Coxsackievirus A24 in human MRC5 cells; assay type: functional
Summary of the method: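 MTS-based CPE-reduction assay. Confluent monolayers were infected with 100 CCID50 of virus and adsorbed for 2 h at 37 °C; virus was then removed and serial compound dilutions added. Cultures were incubated 3 days at 37 °C until complete CPE in the untreated virus control. After MTS/PMS for 2 h, OD was read at 498 nm, %CPE calculated against uninfected and infected-untreated controls, and EC50 derived.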

Coxsackievirus B4 = assay: Antiviral activity against Coxsackievirus B4 in african green monkey Vero cells; assay type: functional; summary of the method: as §1
Coxsackievirus B1 = assay: Antiviral activity against Coxsackievirus B1 in african green monkey Vero cells; assay type: functional; summary of the method: as §1

COc1ccccc1Oc1ccc([N+](=O)[O-])cc1C#N
IC50 (Coxsackievirus B3): 54 µM

N#Cc1cc([N+](=O)[O-])ccc1Oc1cccc(Cl)c1Cl
Activity (Echovirus E11): >323 µM | IC50 (Coxsackievirus B3): 4.9 µM | Activity (enterovirus D68): >323 µM | Activity (Coxsackievirus B6): 10 µM | Activity (Echovirus E9): >323 µM | Activity (Coxsackievirus B5): 4.8 µM | Activity (Coxsackievirus B2): 8.6 µM | Activity (Coxsackievirus A24): >309 µM | Activity (Coxsackievirus B4): 17 µM | Activity (Coxsackievirus B1): 3.3 µM

N#Cc1cc([N+](=O)[O-])ccc1Oc1ccccc1Br
IC50 (Coxsackievirus B3): > 143 µM

CS(=O)(=O)c1ccc(Oc2ccc([N+](=O)[O-])cc2C#N)cc1
IC50 (Coxsackievirus B3): 174 µM

N#Cc1cc([N+](=O)[O-])ccc1Oc1ccccc1
Activity (Echovirus E11): >416 µM | IC50 (Coxsackievirus B3): 8.7 µM | Activity (enterovirus D68): >416 µM | Activity (Coxsackievirus B6): 19 µM | Activity (Echovirus E9): >416 µM | Activity (Coxsackievirus B5): 10 µM | Activity (Coxsackievirus B2): 17 µM | Activity (Coxsackievirus A24): >240 µM | Activity (Coxsackievirus B4): 26 µM | Activity (Coxsackievirus B1): 6.9 µM

COc1ccc(Oc2ccc([N+](=O)[O-])cc2C#N)cc1
IC50 (Coxsackievirus B3): 46 µM

N#Cc1cc([N+](=O)[O-])ccc1Oc1ccccc1Cl
Activity (Echovirus E11): 35 µM | IC50 (Coxsackievirus B3): 6.9 µM | Activity (enterovirus D68): 22 µM | Activity (Coxsackievirus B6): 8.1 µM | Activity (Echovirus E9): 35 µM | Activity (Coxsackievirus B5): 3.1 µM | Activity (Coxsackievirus B2): 6.2 µM | Activity (Coxsackievirus A24): 23 µM | Activity (Coxsackievirus B4): 14 µM | Activity (Coxsackievirus B1): 5.6 µM

N#Cc1ccc(Oc2ccc([N+](=O)[O-])cc2C#N)cc1
IC50 (Coxsackievirus B3): 4.1 µM

CC(=O)c1ccc(Oc2ccc([N+](=O)[O-])cc2C#N)cc1
IC50 (Coxsackievirus B3): 35 µM

N#Cc1cc([N+](=O)[O-])ccc1Oc1ccc(Cl)cc1Cl
IC50 (Coxsackievirus B3): 13 µM

COc1cccc(Oc2ccc([N+](=O)[O-])cc2C#N)c1
IC50 (Coxsackievirus B3): 12 µM

N#Cc1cc([N+](=O)[O-])ccc1Oc1ccc(Cl)cc1
Activity (Echovirus E11): >364 µM | IC50 (Coxsackievirus B3): 5 µM | Activity (enterovirus D68): >364 µM | Activity (Echovirus E9): >364 µM

Cc1ccc(Oc2ccc([N+](=O)[O-])cc2C#N)cc1
IC50 (Coxsackievirus B3): 6.2 µM

N#Cc1cc([N+](=O)[O-])ccc1Oc1ccc(Br)cc1
IC50 (Coxsackievirus B3): 5.7 µM

CSc1ccc(Oc2ccc([N+](=O)[O-])cc2C#N)cc1
IC50 (Coxsackievirus B3): 93 µM

N#Cc1cc([N+](=O)[O-])ccc1Oc1cc(Cl)cc(Cl)c1
IC50 (Coxsackievirus B3): > 81 µM

N#Cc1cc([N+](=O)[O-])ccc1Oc1ccc(Cl)c(Cl)c1
Activity (Echovirus E11): 6.7 µM | IC50 (Coxsackievirus B3): 6.5 µM | Activity (enterovirus D68): 12 µM | Activity (Coxsackievirus B6): 12 µM | Activity (Echovirus E9): >324 µM | Activity (Coxsackievirus B5): 18 µM | Activity (Coxsackievirus B2): 15 µM | Activity (Coxsackievirus A24): 1.8 µM | Activity (Coxsackievirus B4): 17 µM | Activity (Coxsackievirus B1): 15 µM

N#Cc1cc([N+](=O)[O-])ccc1Oc1cccc(Cl)c1
IC50 (Coxsackievirus B3): 4.9 µM

N#Cc1cc([N+](=O)[O-])ccc1Oc1cc(Cl)ccc1Cl
Activity (Echovirus E11): >323 µM | IC50 (Coxsackievirus B3): 3.8 µM | Activity (enterovirus D68): >323 µM | Activity (Echovirus E9): >323 µM

N#Cc1cc([N+](=O)[O-])ccc1Oc1cccc(C(=O)O)c1
IC50 (Coxsackievirus B3): > 352 µM

N#Cc1cc([N+](=O)[O-])ccc1Oc1cccc([N+](=O)[O-])c1
IC50 (Coxsackievirus B3): 38 µM

Cc1cc(Oc2ccc([N+](=O)[O-])cc2C#N)ccc1Cl
Activity (Echovirus E11): >346 µM | IC50 (Coxsackievirus B3): 2 µM | Activity (enterovirus D68): >346 µM | Activity (Coxsackievirus B6): >346 µM | Activity (Echovirus E9): >346 µM | Activity (Coxsackievirus B5): 2.1 µM | Activity (Coxsackievirus B2): 5.2 µM | Activity (Coxsackievirus A24): 234 µM | Activity (Coxsackievirus B4): >346 µM | Activity (Coxsackievirus B1): 4.8 µM

N#Cc1cc([N+](=O)[O-])ccc1Oc1cc(Cl)c(Cl)cc1Cl
IC50 (Coxsackievirus B3): 59 µM

N#Cc1cc([N+](=O)[O-])ccc1Oc1cccc(N)c1
IC50 (Coxsackievirus B3): 241 µM

N#Cc1cc([N+](=O)[O-])ccc1Oc1ccc(C(=O)O)cc1
IC50 (Coxsackievirus B3): > 352 µM

N#Cc1cc([N+](=O)[O-])ccc1Oc1ccc([N+](=O)[O-])cc1
Activity (Echovirus E11): >350 µM | IC50 (Coxsackievirus B3): 3.3 µM | Activity (enterovirus D68): >350 µM | Activity (Echovirus E9): >350 µM | Activity (Coxsackievirus A24): >350 µM

CC(=O)Nc1cccc(Oc2ccc([N+](=O)[O-])cc2C#N)c1
IC50 (Coxsackievirus B3): 121 µM

CC(=O)Nc1ccc(Oc2ccc([N+](=O)[O-])cc2C#N)cc1
IC50 (Coxsackievirus B3): > 336 µM

N#Cc1cc([N+](=O)[O-])ccc1Oc1cccc(Br)c1
IC50 (Coxsackievirus B3): 5 µM

CC(C)c1cccc(Oc2ccc([N+](=O)[O-])cc2C#N)c1
IC50 (Coxsackievirus B3): 40 µM

CN(C)c1cccc(Oc2ccc([N+](=O)[O-])cc2C#N)c1
IC50 (Coxsackievirus B3): 31 µM

CC(=O)c1cccc(Oc2ccc([N+](=O)[O-])cc2C#N)c1
IC50 (Coxsackievirus B3): 57 µM

N#Cc1ccccc1Oc1ccc([N+](=O)[O-])cc1C#N
IC50 (Coxsackievirus B3): 11 µM

N#Cc1cccc(Oc2ccc([N+](=O)[O-])cc2C#N)c1
IC50 (Coxsackievirus B3): 7.4 µM

N#Cc1cc([N+](=O)[O-])ccc1Oc1ccc(Cl)cc1N
IC50 (Coxsackievirus B3): > 53 µM

Cc1cc(Oc2ccc([N+](=O)[O-])cc2C#N)ccc1[N+](=O)[O-]
IC50 (Coxsackievirus B3): 11 µM

N#Cc1cc([N+](=O)[O-])ccc1Oc1ccc(Br)cc1Cl
IC50 (Coxsackievirus B3): 3.7 µM

N#Cc1ccc(Oc2ccc([N+](=O)[O-])cc2C#N)c(Cl)c1
IC50 (Coxsackievirus B3): 7.3 µM

N#Cc1cc([N+](=O)[O-])ccc1Oc1ccc(Br)cc1Br
IC50 (Coxsackievirus B3): 6.2 µM

Cc1ccc(Oc2ccc([N+](=O)[O-])cc2C#N)cc1C
IC50 (Coxsackievirus B3): 99 µM

Cc1ccccc1Oc1ccc([N+](=O)[O-])cc1C#N
IC50 (Coxsackievirus B3): 57 µM

Cc1cccc(Oc2ccc([N+](=O)[O-])cc2C#N)c1
Activity (Echovirus E11): >393 µM | IC50 (Coxsackievirus B3): 6.4 µM | Activity (enterovirus D68): 76 µM | Activity (Coxsackievirus B6): 22 µM | Activity (Echovirus E9): >393 µM | Activity (Coxsackievirus B5): 13 µM | Activity (Coxsackievirus B2): 11 µM | Activity (Coxsackievirus A24): 19 µM | Activity (Coxsackievirus B4): 22 µM | Activity (Coxsackievirus B1): 8.9 µM

Cc1cc(Oc2ccc([N+](=O)[O-])cc2C#N)ccc1Br
IC50 (Coxsackievirus B3): 2.6 µM

N#Cc1cc([N+](=O)[O-])ccc1Oc1ccc(Br)c(Cl)c1
IC50 (Coxsackievirus B3): 6.7 µM

Cc1cc(Cl)ccc1Oc1ccc([N+](=O)[O-])cc1C#N
IC50 (Coxsackievirus B3): 11 µM

CCc1cc(Oc2ccc([N+](=O)[O-])cc2C#N)ccc1Cl
IC50 (Coxsackievirus B3): > 330 µM

N#Cc1cc([N+](=O)[O-])ccc1Oc1ccc([N+](=O)[O-])cc1Cl
IC50 (Coxsackievirus B3): 39 µM

N#Cc1cc([N+](=O)[O-])ccc1Oc1ccc(N)c([N+](=O)[O-])c1
IC50 (Coxsackievirus B3): 10 µM

N#Cc1cc([N+](=O)[O-])ccc1Oc1ccc(Cl)c(Cl)c1Cl
IC50 (Coxsackievirus B3): > 146 µM

N#Cc1cc([N+](=O)[O-])ccc1Oc1c(Cl)cc(Cl)cc1Cl
IC50 (Coxsackievirus B3): 72 µM

CC(C)(C)c1ccc(Oc2ccc([N+](=O)[O-])cc2C#N)cc1
IC50 (Coxsackievirus B3): > 338 µM

N#Cc1cc([N+](=O)[O-])ccc1Oc1ccc(CO)cc1
IC50 (Coxsackievirus B3): 121 µM

N#Cc1cc([N+](=O)[O-])ccc1Oc1ccc(I)cc1
IC50 (Coxsackievirus B3): 5.7 µM

N#Cc1cc([N+](=O)[O-])ccc1Oc1cccc(NC(N)=S)c1
IC50 (Coxsackievirus B3): 234 µM

C[S+]([O-])c1ccc(Oc2ccc([N+](=O)[O-])cc2C#N)cc1 (stereo not given)
IC50 (Coxsackievirus B3): 205 µM

N#Cc1cc([N+](=O)[O-])ccc1Oc1ccc(Cl)cc1Br
IC50 (Coxsackievirus B3): 3.7 µM

N#Cc1cc([N+](=O)[O-])ccc1Oc1cccc(NC(N)=O)c1
IC50 (Coxsackievirus B3): > 335 µM

N#Cc1cc([N+](=O)[O-])ccc1Oc1ccc(N)cc1
IC50 (Coxsackievirus B3): 106 µM

N#Cc1cc([N+](=O)[O-])ccc1Oc1cccc(I)c1
IC50 (Coxsackievirus B3): 5.7 µM

N#Cc1cc([N+](=O)[O-])ccc1Oc1ccc(C(N)=O)cc1
IC50 (Coxsackievirus B3): > 353 µM

Cc1cc(C)cc(Oc2ccc([N+](=O)[O-])cc2C#N)c1
IC50 (Coxsackievirus B3): > 324 µM
